Most compounds without a hit are left out; they make up all but 0.79% or so of the library.
mIAP act = mouse IAP activation; muIAP, CDP-Star luminescence, 30 min; hits give high values; 1 = vehicle-only enzyme signal, 0 = enzyme-free wells; activation factor at 10 µM; 330,000 compounds, 0.24% hits;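 active means activation factor of at least 2 at 20 µM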
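Assay system: mouse IAP enzyme; reagent: chemiluminescent substrate CDP-Star; dosing: test compounds delivered from DMSO solution; schedule: 30 min at room temperature; measured by: luminescence from enzymatic CDP-Star hydrolysis; controls: DMSO-only wells and no-enzyme negative control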
bIAP inhibitor = intestinal alkaline phosphatase (bovine) inhibition; purified bovine IAP, CDP-star luminescence, 30 min; inhibition, % at 20 µM; 190,000 tested, under 10 active; AID 1019;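 active means over 50% inhibition of intestinal alkaline phosphatase at 20 µM in the single-dose screen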
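Assay system – bovine IAP enzyme · Quantity – bovine IAP at 1/65,000,000 final dilution · Detection – CDP-star luminescence signal · Times – 30 min reaction at room temperature · Also added – CDP-star substrate at 30 µM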
bIAP act = intestinal alkaline phosphatase (bovine) activation; purified bovine IAP, CDP-star luminescence, 30 min; hits give high values; fold of DMSO-control signal, blank-subtracted; activation factor at 20 µM; 200,000 compounds, 0.17% hits; AID 1016;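 active means activation factor of 2 or more at 20 µM, a signal rise over negative controls twice the positive control's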
mIAP inh = blocks mouse intestinal alkaline phosphatase; purified mouse IAP, CDP-Star luminescence, 30 min; inhibition, % at 10 µM; 330,000 compounds, 0.2% hits; AID 2806;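 active means inhibition of at least 40% at 10 µM in the primary screen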;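 further: plate controls were DMSO with enzyme for no effect and no enzyme wells for full effect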
hIAP act = increases human intestinal alkaline phosphatase activity; P09923; activation factor at 10 µM; AID 2524; purified human IAP, CDP-Star luminescence, 30 min; hits give high values; 1 = vehicle-only enzyme, 0 = enzyme-free background; 330,000 compounds, 0.16% hits;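 active means activation factor of the enzyme at least 2-fold when tested at 20 µM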
Target sequence (P09923 whole entry, looked up): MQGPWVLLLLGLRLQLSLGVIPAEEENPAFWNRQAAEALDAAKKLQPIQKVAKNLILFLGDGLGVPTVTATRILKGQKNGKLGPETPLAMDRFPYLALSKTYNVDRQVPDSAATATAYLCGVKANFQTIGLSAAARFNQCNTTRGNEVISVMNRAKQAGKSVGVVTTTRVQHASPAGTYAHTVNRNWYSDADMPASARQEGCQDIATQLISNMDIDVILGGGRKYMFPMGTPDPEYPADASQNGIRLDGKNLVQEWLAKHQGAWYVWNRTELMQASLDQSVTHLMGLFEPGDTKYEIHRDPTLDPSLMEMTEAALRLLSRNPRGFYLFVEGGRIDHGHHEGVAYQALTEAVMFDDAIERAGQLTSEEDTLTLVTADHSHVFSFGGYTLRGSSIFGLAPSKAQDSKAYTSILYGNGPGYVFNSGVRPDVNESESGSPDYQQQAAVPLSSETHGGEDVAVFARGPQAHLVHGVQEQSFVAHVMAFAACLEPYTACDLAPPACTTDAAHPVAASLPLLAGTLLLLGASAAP
hIAP block = human IAP inhibition | P09923 | AID 2544 | 330,000 compounds, 0.12% hits | purified IAP, CDP-Star luminescence, 30 min | inhibition, % at 10 µM;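 active means inhibition reaching a set limit with compound at 10 µM in the primary screen, cut at about 35% in these data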;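 further: plate controls were DMSO wells with enzyme for no effect and no-enzyme buffer wells for full effect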
hIAP act conf = human IAP activation confirmation. AID 434926. activation (%Activity, negative = activation), % at 8.3 µM. shares compounds with hIAP act. purified IAP, CDP-Star luminescence, 30 min; hits give low values. 880 compounds, 10% hits;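 active means at least twofold enzyme activation in any of six single-dose repeats, which the averaged readout prints as negative percent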
Numbers without * were called inactive; ! = a repeat was not active.

`O=C(Nc1ccc(Cl)cc1)NC1CCCCC1` gave mIAP act 1.16, bIAP inhibitor -8.7, bIAP act 1.1, mIAP inh -16.1, hIAP act 1.09 and hIAP block -9.0.
`CCc1ccc(C(C)NC(=S)NC2CCCCC2)cc1` (stereo not given) gave mIAP act 1.25, mIAP inh -24.6, hIAP act 0.921 and hIAP block 7.9.
Screening c1ccc(-c2cccc(-c3ccccn3)n2)nc1 returned mIAP act 1.08, bIAP inhibitor -16.0, bIAP act 1.2, mIAP inh -8.2, hIAP act 2.05*, hIAP block -105.2 and hIAP act conf -113.0*.
For CN(c1ccccc1)S(=O)(=O)c1ccc(C(=O)N2CCN(c3ccccc3F)CC2)cc1 the results were mIAP act 0.939, mIAP inh 6.1, hIAP act 1.16 and hIAP block -16.2.
`Cc1nc(S/C(=C/c2ccc(-c3ccc(Cl)cc3)o2)C(=O)O)n[nH]1` gave mIAP act 0.918, bIAP inhibitor 12.7, bIAP act 0.9, mIAP inh 8.2, hIAP act 2.2*, hIAP block -120.0 and hIAP act conf -88.7*.
`COc1ccccc1CNC(=O)CN(c1ccc(C)cc1)S(=O)(=O)c1c(C)noc1C` gave mIAP act 0.965, mIAP inh 3.5, hIAP act 0.62, hIAP block 38.0* and hIAP act conf 32.5.
Screening Cc1ccccc1NC(=O)CCCN1C(=O)C2CC=CCC2C1=O (stereo not given) returned mIAP act 0.967, mIAP inh 3.3, hIAP act 1.08 and hIAP block -7.6.
CCOC(=O)c1sc(NC(=O)CSc2n[nH]c(-c3ccc(Cl)cc3Cl)n2)c(C#N)c1C was read as mIAP act 0.675, bIAP inhibitor 13.0, bIAP act 0.9, mIAP inh 32.5, hIAP act 0.308, hIAP block 69.2* and hIAP act conf -1.0.
Screening CC(=O)NNc1ncnc2c1cnn2-c1ccccc1 returned mIAP act 0.812, bIAP inhibitor -44.0, bIAP act 1.4, mIAP inh 18.8, hIAP act 3.04*, hIAP block -204.5 and hIAP act conf -68.9.
`NS(=O)(=O)c1ccc(N2N=C(c3ccccc3)CC2c2ccccc2Br)cc1` (stereo not given) gave mIAP act 1.75 and mIAP inh -75.5.
`O=C(O)/C(=C\c1ccccc1)c1ccc2ccccc2c1` gave mIAP act 1.05, mIAP inh -5.4, hIAP act 0.622, hIAP block 37.8* and hIAP act conf 5.9.
O=C(NCCCN1CCOCC1)c1ccc2c(c1)N(Cc1ccc(Cl)cc1)C(=O)c1ccccc1S2=O (stereo not given) was read as mIAP act 0.923, mIAP inh 7.7, hIAP act 0.631, hIAP block 36.9* and hIAP act conf -47.5*.
`COc1ccc(/C=C/C(=O)c2ccc(C)c([N+](=O)[O-])c2)cc1O` gave mIAP act 0.821, bIAP inhibitor 23.9, bIAP act 0.8, mIAP inh 17.9, hIAP act 0.867 and hIAP block 13.3.
`CC(NC(=O)c1ccccc1)C(=O)OCC(=O)c1ccc(Br)cc1` (stereo not given) gave mIAP act 1.08, mIAP inh -8.4, hIAP act 0.922 and hIAP block 7.8.
`CC1Cn2c(nnc2C23CC4CC(CC(C4)C2)C3)S1` (stereo not given) gave mIAP act 0.972, bIAP inhibitor -6.2, bIAP act 1.1, mIAP inh 2.8, hIAP act 2.04*, hIAP block -104.0 and hIAP act conf 95.1.
`CC(C)c1ccc(NC(=O)NC2CC3CCC(C2)N3Cc2cccs2)cc1` (stereo not given) gave mIAP act 1.21, bIAP inhibitor 20.2, bIAP act 0.8, mIAP inh -20.5, hIAP act 1.13 and hIAP block -12.6.
`CN1CCN(c2cc(N3CCN(C(=O)c4ccco4)CC3)c3c4c(onc24)-c2ccccc2C3=O)CC1` gave mIAP act 0.827, mIAP inh 17.3, hIAP act 0.575, hIAP block 42.5* and hIAP act conf 2.8.
For COC(=O)c1ccc(NC(=O)Nc2ccc(OC)c(OC)c2)cc1 the results were mIAP act 1.57, bIAP inhibitor -22.3, bIAP act 1.2, mIAP inh -56.7, hIAP act 1.32 and hIAP block -32.1.
Screening COc1ccc(-n2nc3ccc(NS(C)(=O)=O)cc3n2)cc1Cl returned mIAP act 1.09, bIAP inhibitor 5.5, bIAP act 0.9, mIAP inh -9.3, hIAP act 0.625, hIAP block 37.5* and hIAP act conf 1.0.
COc1ccc(OCc2cc(C(=O)O)c(C)o2)cc1 was read as mIAP act 0.993, mIAP inh 0.7, hIAP act 1.18 and hIAP block -18.1.
Screening Cc1ccc(NC(=O)c2ccncc2)cc1[N+](=O)[O-] returned mIAP act 1.07, bIAP inhibitor -11.8, bIAP act 1.1, mIAP inh -6.6, hIAP act 2.05*, hIAP block -105.3 and hIAP act conf 53.7.
For CCOc1ccccc1CN1CCC(n2nccc2NC(=O)CCCc2ccccc2)CC1 the results were mIAP act 1.44, mIAP inh -44.0, hIAP act 3.25*, hIAP block -225.4 and hIAP act conf -23.6.
`Cc1ccc(O)c(NC(=O)CSc2n[nH]c(-c3ccccc3)n2)c1` gave mIAP act 0.938, mIAP inh 6.2, hIAP act 1.03 and hIAP block -3.5.
O=C(NC1CCCCCC1)c1ccc(-n2cnnc2)cc1 was read as mIAP act 1.02, mIAP inh -2.1, hIAP act 0.649, hIAP block 35.1* and hIAP act conf -58.8*.
Screening c1ccc2c(c1)CC(CN1CCNCC1)O2 (stereo not given) returned mIAP act 0.955, mIAP inh 4.5, hIAP act 0.999 and hIAP block 0.1.
`S=c1[nH]nc(-c2cc(-c3ccccc3)n[nH]2)n1/N=C/c1ccc(Cl)cc1` gave mIAP act 0.995, mIAP inh 0.5, hIAP act 2.03*, hIAP block -102.9 and hIAP act conf 3.5.
O=[N+]([O-])c1ccc(Nc2ccccc2)c2nonc12 was read as mIAP act 0.795, mIAP inh 20.5, hIAP act 0.615, hIAP block 38.5* and hIAP act conf -18.0.
For O=c1ccc2cc(O)c(O)cc2o1 the results were mIAP act 0.608, bIAP inhibitor 1.1, bIAP act 1, mIAP inh 39.2, hIAP act 0.597, hIAP block 40.3* and hIAP act conf -17.8.
For O=C(O)C1CCC(CNS(=O)(=O)c2ccccc2)CC1 (stereo not given) the results were mIAP act 0.946, mIAP inh 5.4, hIAP act 0.874 and hIAP block 12.6.
For CCCCOc1cccc(C2/C(=C(\O)c3ccc4c(c3)OCCO4)C(=O)C(=O)N2CCN2CCOCC2)c1 (stereo not given) the results were mIAP act 1.01, mIAP inh -0.8, hIAP act 0.576, hIAP block 42.4* and hIAP act conf -90.6*.

Screening data (PubChem BioAssay)
